# Data: ChEMBL document CHEMBL3351588, “Design, synthesis and biological evaluation of N-alkyl or aryl substituted isoindigo derivatives as potential dual cyclin-dependent kinase 2 (CDK2)/glycogen synthase kinase 3β (GSK-3β) phosphorylation inhibitors” (Eur J Med Chem, 2014)
# Legend:
# K562 [1] = experiment: Induction of apoptosis in human K562 cells assessed as early apoptotic cells level at 15 uM after 24 hrs by Annexin V-FITC/propidium iodide staining based flow cytometry (reference value: […]); assay type: functional
# K562 [2] = experiment: Induction of apoptosis in human K562 cells assessed as necrotic cells level at 15 uM after 48 hrs by Annexin V-FITC/propidium iodide staining based flow cytometry (reference value: 0.01%); assay type: functional
# Procedure, shortened: (§1)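 K562 cells exposed for 24 h or 48 h to 0, 5.0, 10.0, 15.0, 20.0 or 30.0 µM; vehicle DMSO 0.5% v/v. Cells stained with FITC-Annexin V, then counterstained with PI, and analysed by FACScan flow cytometry. Quadrants: Annexin V−/PI− viable; Annexin V+/PI− early apoptotic; Annexin V+/PI+ late apoptotic/necrotic.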
# K562 [3] = experiment: Induction of apoptosis in human K562 cells assessed as viable cells level at 10 uM after 48 hrs by Annexin V-FITC/propidium iodide staining based flow cytometry (reference value: 99.21%); assay type: functional; procedure, shortened: as §1
# K562 [4] = experiment: Induction of apoptosis in human K562 cells assessed as late apoptotic cells level at 30 uM after 48 hrs by Annexin V-FITC/propidium iodide staining based flow cytometry (reference value: 0.54%); assay type: functional; procedure, shortened: as §1
# K562 [5] = experiment: Reduction in c-myc protein expression in human K562 cells at 5 to 30 uM after 24 hrs by Western blotting method; assay type: functional, cell-based
# K562 [6] = experiment: Induction of apoptosis in human K562 cells assessed as necrotic cells level at 30 uM after 48 hrs by Annexin V-FITC/propidium iodide staining based flow cytometry (reference value: 0.01%); assay type: functional; procedure, shortened: as §1
# K562 [7] = experiment: Induction of apoptosis in human K562 cells assessed as late apoptotic cells level at 30 uM after 24 hrs by Annexin V-FITC/propidium iodide staining based flow cytometry (reference value: 0.79%); assay type: functional; procedure, shortened: as §1
# K562 [8] = experiment: Induction of apoptosis in human K562 cells assessed as early apoptotic cells level at 10 uM after 48 hrs by Annexin V-FITC/propidium iodide staining based flow cytometry (reference value: 0.24%); assay type: functional; procedure, shortened: as §1
# K562 [9] = experiment: Induction of cell cycle arrest in human K562 cells assessed as accumulation at S phase at 30 uM after 24 hrs by propidium iodide staining based flow cytometry (reference value: 44.90%); assay type: functional
# K562 [10] = experiment: Induction of apoptosis in human K562 cells assessed as necrotic cells level at 20 uM after 24 hrs by Annexin V-FITC/propidium iodide staining based flow cytometry (reference value: 0.0%); assay type: functional; procedure, shortened: as §1
# K562 [11] = experiment: Induction of apoptosis in human K562 cells assessed as viable cells level at 20 uM after 24 hrs by Annexin V-FITC/propidium iodide staining based flow cytometry (reference value: 97.64%); assay type: functional; procedure, shortened: as §1
# K562 [12] = experiment: Induction of cell cycle arrest in human K562 cells assessed as accumulation at G2/M phase at 20 uM after 24 hrs by propidium iodide staining based flow cytometry (reference value: 18.96%); assay type: functional
# K562 [13] = experiment: Induction of apoptosis in human K562 cells assessed as early apoptotic cells level at 10 uM after 24 hrs by Annexin V-FITC/propidium iodide staining based flow cytometry (reference value: […]); assay type: functional
# K562 [14] = experiment: Induction of cell cycle arrest in human K562 cells assessed as accumulation at G0/G1 phase at 5 uM after 24 hrs by propidium iodide staining based flow cytometry (reference value: 36.14%); assay type: functional
# K562 [15] = experiment: Induction of apoptosis in human K562 cells after 24 hrs by Annexin V-FITC/propidium iodide staining based flow cytometry; assay type: functional, cell-based; procedure, shortened: as §1
# K562 [16] = experiment: Induction of apoptosis in human K562 cells assessed as necrotic cells level at 5 uM after 48 hrs by Annexin V-FITC/propidium iodide staining based flow cytometry (reference value: 0.01%); assay type: functional; procedure, shortened: as §1
# K562 [17] = experiment: Induction of apoptosis in human K562 cells assessed as early apoptotic cells level at 20 uM after 48 hrs by Annexin V-FITC/propidium iodide staining based flow cytometry (reference value: 0.24%); assay type: functional; procedure, shortened: as §1
# HeLa = experiment: Cytotoxicity against human HeLa cells after 48 hrs by SRB assay; assay type: functional, cell-based
# Procedure, shortened: (§2)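 Cells seeded at 5 × 10³ per well and allowed to attach for 12 h, then exposed to a range of drug concentrations in their own medium for 48 h. Fixed with ice-cold TCA for 1 h at 4 °C, washed, then stained with 0.4% SRB for 30 min at room temperature. IC50 is the mean of three independent experiments.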
# K562 [18] = experiment: Induction of apoptosis in human K562 cells assessed as viable cells level at 30 uM after 48 hrs by Annexin V-FITC/propidium iodide staining based flow cytometry (reference value: 99.21%); assay type: functional; procedure, shortened: as §1
# K562 [19] = experiment: Induction of apoptosis in human K562 cells assessed as necrotic cells level at 30 uM after 24 hrs by Annexin V-FITC/propidium iodide staining based flow cytometry (reference value: 0.0%); assay type: functional; procedure, shortened: as §1
# [20] = molecular target: Glycogen synthase kinase-3 beta (Homo sapiens) (UniProt P49841); experiment: Inhibition of GSK3beta Ser9 phosphorylation in human K562 cells at 5 to 30 uM after 24 hrs by Western blotting method; assay type: cell-based
# Chain of Glycogen synthase kinase-3 beta (Homo sapiens) (P49841 whole entry, looked up): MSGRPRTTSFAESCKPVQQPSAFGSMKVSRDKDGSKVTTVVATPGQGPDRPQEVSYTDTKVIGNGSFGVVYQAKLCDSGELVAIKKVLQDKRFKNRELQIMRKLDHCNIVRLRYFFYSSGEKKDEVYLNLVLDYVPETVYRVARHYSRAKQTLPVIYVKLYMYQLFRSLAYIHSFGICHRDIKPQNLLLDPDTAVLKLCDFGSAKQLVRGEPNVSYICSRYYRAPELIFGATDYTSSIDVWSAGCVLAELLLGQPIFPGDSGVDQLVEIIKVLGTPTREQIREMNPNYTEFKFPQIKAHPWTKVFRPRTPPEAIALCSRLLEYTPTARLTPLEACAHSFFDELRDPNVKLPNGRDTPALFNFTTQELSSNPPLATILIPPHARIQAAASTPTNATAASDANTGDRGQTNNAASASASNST
# K562 [21] = experiment: Induction of apoptosis in human K562 cells assessed as necrotic cells level at 5 uM after 24 hrs by Annexin V-FITC/propidium iodide staining based flow cytometry (reference value: 0.0%); assay type: functional; procedure, shortened: as §1
# K562 [22] = experiment: Induction of cell cycle arrest in human K562 cells assessed as accumulation at S phase at 5 uM after 24 hrs by propidium iodide staining based flow cytometry (reference value: 44.90%); assay type: functional
# K562 [23] = experiment: Induction of apoptosis in human K562 cells after 48 hrs by Annexin V-FITC/propidium iodide staining based flow cytometry; assay type: functional, cell-based; procedure, shortened: as §1
# K562 [24] = experiment: Cytotoxicity against human K562 cells after 48 hrs by SRB assay; assay type: functional, cell-based; conditions: K562, 48 h; procedure, shortened: as §2
# K562 [25] = experiment: Induction of cell cycle arrest in human K562 cells assessed as accumulation at G2/M phase at 10 uM after 24 hrs by propidium iodide staining based flow cytometry (reference value: 18.96%); assay type: functional
# K562 [26] = experiment: Induction of cell cycle arrest in human K562 cells assessed as accumulation at S phase at 10 uM after 24 hrs by propidium iodide staining based flow cytometry (reference value: 44.90%); assay type: functional
# K562 [27] = experiment: Induction of cell cycle arrest in human K562 cells assessed as accumulation at S phase after 24 hrs by propidium iodide staining based flow cytometry; assay type: functional
# L1210 = experiment: Cytotoxicity against mouse L1210 cells after 48 hrs by SRB assay; assay type: functional, cell-based; conditions: L1210, 48 h; procedure, shortened: as §2
# K562 [28] = experiment: Induction of apoptosis in human K562 cells assessed as necrotic cells level at 10 uM after 48 hrs by Annexin V-FITC/propidium iodide staining based flow cytometry (reference value: 0.01%); assay type: functional; procedure, shortened: as §1
# K562 [29] = experiment: Increase in GSK3beta protein expression in human K562 cells at 5 to 30 uM after 24 hrs by Western blotting method; assay type: functional, cell-based
# Procedure, shortened: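 K562 cells treated for 24 h; negative control DMSO 0.5% v/v, meisoindigo positive control. Lysates separated on 10% SDS-PAGE and transferred to nitrocellulose. Blocked with 5% milk in PBS-0.1% Tween-20, then probed for GSK-3β and p-GSK-3β (Ser9) for 2 h at room temperature, with β-actin as loading control. Detected with IRDye secondaries by infrared imaging and quantified by band gray value; p<0.05 versus DMSO.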
# [30] = Cytotoxicity against human VEC cells after 48 hrs by SRB assay; assay type: cell-based; procedure, shortened: as §2
structure (smiles),measurement,setting,value
COc1ccc(N2C(=O)/C(=C3/C(=O)Nc4ccccc43)c3ccccc32)cc1,Activity,K562 [1],5.34%
same,Activity,K562 [2],0.02%
same,Activity,K562 [3],96.91%
same,Activity,K562 [4],42.09%
same,inhibition,K562 [5],Dose-dependent effect
same,Activity,K562 [6],1.3%
same,Activity,K562 [7],20.02%
same,Activity,K562 [8],1.68%
same,Activity,K562 [9],62.77%
same,Activity,K562 [10],0.01%
same,Activity,K562 [11],72.9%
same,Activity,K562 [12],11.65%
same,Activity,K562 [13],4.4%
same,Activity,K562 [14],37.16%
same,Activity,K562 [15],Dose-dependent effect
same,Activity,K562 [16],0%
same,Activity,K562 [17],5.51%
same,IC50,HeLa,166 µM
same,Activity,K562 [18],62.69%
same,Activity,K562 [19],0%
same,inhibition,[20],Dose-dependent effect
same,Activity,K562 [21],0%
same,Activity,K562 [22],46.03%
same,Activity,K562 [23],Dose-dependent effect
same,IC50,K562 [24],7.8 µM
same,Activity,K562 [25],14.31%
same,Activity,K562 [26],50.88%
same,Activity,K562 [27],Dose-dependent effect
same,IC50,L1210,102 µM
same,Activity,K562 [28],0.02%
same,Activity,K562 [29],Dose-dependent effect
same,IC50,[30],> 200 µM
